Consider 3 compounds from ChEMBL document CHEMBL1255502, “A nonazole CYP51 inhibitor cures Chagas' disease in a mouse model of acute infection” (Antimicrob Agents Chemother, 2010).

Active and inactive are the calls of the source. The rule behind the calls is not given here.

For test [1], the target named is Sterol 14-alpha demethylase (Trypanosoma cruzi (strain CL Brener)) (UniProt Q7Z1V1). The experiment in a line: Inhibition of sterol 14-alpha-demethylase in Trypanosoma cruzi epimastigotes infected in BESM cells assessed as accumulation of lanosterol and eburicol precursors at 5 uM after 72 hrs. The class given is cell-based. The method, boiled down:
(§1)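 Log-phase epimastigotes were grown axenically in BHT medium (fetal bovine serum, brain heart infusion) and exposed to 5 μM compound for 72 h, with untreated parasites as the control. Pellets were washed in PBS, extracted in chloroform for 24 h at room temperature, BSTFA-derivatized, and sterols were analysed by GC-MS on a DB5-MS column (200→300°C at 15°C/min).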

Test [2] has the same target. The experiment in a line: Inhibition of sterol 14-alpha-demethylase in Trypanosoma cruzi epimastigotes infected in BESM cells assessed as reduction in episterol content at 5 uM after 72 hrs. The class given is cell-based. The method, boiled down:
as §1

Test [3] has the same target. Description: Inhibition of sterol 14-alpha-demethylase in Trypanosoma cruzi epimastigotes infected in BESM cells assessed as reduction in fecosterol content at 5 uM after 72 hrs. The format is cell-based. The method, boiled down:
as §1

The target is the same in test [4]. Description: Inhibition of sterol 14-alpha-demethylase in Trypanosoma cruzi amastigotes infected in BESM cells assessed as accumulation of lanosterol and eburicol precursors at 5 uM after 72 hrs. The format is cell-based. Summed up:
(§2)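 T. cruzi CA-I/72 amastigotes were grown in BESM cells in RPMI 1640 with 5% heat-inactivated FCS at 37°C under 5% CO2. Monolayers were infected for 24 h, then the medium was replaced with 5 μM compound or DMSO; noninfected BESM cells served as a control. Lipids were extracted with chloroform, TMS-derivatized with BSTFA for 2 h, and sterols identified by GC-MS from [M−90]+ and [M+73]+ ions.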

For test [5] the target is unchanged. The experiment in a line: Inhibition of sterol 14-alpha-demethylase in Trypanosoma cruzi amastigotes infected in BESM cells assessed as reduction in episterol content at 5 uM after 72 hrs. The class given is cell-based. Summed up:
as §2

The target is the same in test [6]. Description: Inhibition of sterol 14-alpha-demethylase in Trypanosoma cruzi amastigotes infected in BESM cells assessed as reduction in fecosterol content at 5 uM after 72 hrs. The format is cell-based. Summed up:
as §2

Test [7] concerns Trypanosoma cruzi. Description: Antimicrobial activity against Trypanosoma cruzi infected in C3H mouse at 40 mg/kg, ip BID administered 24 hrs post infection measured after 12 days. Set-up: dose 40 mg/kg. The class given is functional, organism-based. The method, boiled down: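 Female C3H mice (7–8 weeks, 17.5–18.0 g, five per group) infected i.p. with 10⁶ tissue-culture trypomastigotes of T. cruzi CA-I/72. Dosing began 24 h postinfection: i.p. in 100 μl of 60% DMSO–40% ddH₂O, twice daily for 30 days. An untreated infected group served as control. Mice were scored for clinical signs (ascitic abdomen, hind-leg weakness) at day 12 postinfection.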

Test [8] has as its target Sterol 14-alpha demethylase (Trypanosoma cruzi (strain CL Brener)) (UniProt Q7Z1V1). The following applies: BESM, 10 uM.
Test [9] shares this target. The following applies: BESM, 10 uM. The source holds these as a separate data set.
Test [10] has the same target. The conditions noted are these: BESM, 10 uM. The source holds these as a separate data set.
For test [11] the target is unchanged. The conditions noted are these: BESM, 10 uM. This is another data set of the same source.
For test [12] the target is unchanged. The conditions noted are these: BESM, 10 uM. This is another data set of the same source.
Test [13] has the same target. The following applies: BESM, 10 uM. This is another data set of the same source.
Test [14] has the same target. The conditions noted are these: BESM, 10 uM. The source holds these as a separate data set.
For test [15] the target is unchanged. The conditions noted are these: BESM, 10 uM. The source holds these as a separate data set.
Test [16] has the same target. The conditions noted are these: BESM, 10 uM. This is another data set of the same source.
Test [17] shares this target. The conditions noted are these: BESM, 10 uM. The source holds these as a separate data set.
Test [18] has the same target. The experiment in a line: Inhibition of sterol 14-alpha-demethylase in Trypanosoma cruzi amastigotes infected in BESM cell assessed as cell death at 0.25 uM after 72 hrs by electron microscopy.
For test [19] the target is unchanged. The experiment in a line: Inhibition of sterol 14-alpha-demethylase in Trypanosoma cruzi amastigotes infected in BESM cell assessed as abnormalities in nuclear DNA at 0.25 uM after 72 hrs by electron microscopy. The class given is cell-based.
Test [20] shares this target. Description: Inhibition of sterol 14-alpha-demethylase in Trypanosoma cruzi amastigotes infected in BESM cell assessed as abnormalities in nuclear membrane at 0.25 uM after 72 hrs by electron microscopy. The class given is cell-based.
Test [21] has the same target. The experiment in a line: Inhibition of sterol 14-alpha-demethylase in Trypanosoma cruzi amastigotes infected in BESM cell assessed as appearance of large autophagic vesicles at 0.25 uM after 48 hrs by electron microscopy. The format is cell-based.
The target is the same in test [22]. The experiment in a line: Inhibition of sterol 14-alpha-demethylase in Trypanosoma cruzi amastigotes infected in BESM cell assessed as swelling of nuclear membrane at 0.25 uM after 48 hrs by electron microscopy. The format is cell-based.
The target is the same in test [23]. The experiment in a line: Inhibition of sterol 14-alpha-demethylase in Trypanosoma cruzi amastigotes infected in BESM cell assessed as blebbing of the cell membrane at 0.25 uM after 48 hrs by electron microscopy. The class given is cell-based.
Test [24] has the same target. The experiment in a line: Inhibition of sterol 14-alpha-demethylase in Trypanosoma cruzi epimastigotes infected in BESM cell assessed as abnormalities in nuclear membrane at 0.25 uM after 72 hrs by electron microscopy. The format is cell-based.
Test [25] shares this target. Description: Inhibition of sterol 14-alpha-demethylase in Trypanosoma cruzi epimastigotes infected in BESM cell assessed as abnormalities in nuclear DNA at 0.25 uM after 72 hrs by electron microscopy. The format is cell-based.
The target is the same in test [26]. The experiment in a line: Inhibition of sterol 14-alpha-demethylase in Trypanosoma cruzi epimastigotes infected in BESM cell assessed as cell death at 0.25 uM after 72 hrs by electron microscopy. The class given is cell-based.
The target is the same in test [27]. Description: Inhibition of sterol 14-alpha-demethylase in Trypanosoma cruzi epimastigotes infected in BESM cell assessed as effect on cell division at 0.25 uM after 72 hrs by electron microscopy. The class given is cell-based.
Test [28] concerns Trypanosoma cruzi. The experiment in a line: Antimicrobial activity against Trypanosoma cruzi infected in C3H mouse at 50 mg/kg, ip BID administered 24 hrs post infection measured after 12 days. The format is functional, organism-based. Set-up: dose 50 mg/kg. Summed up:
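Female C3H mice (7–8 weeks, 17.5–18.0 g, five per group) infected i.p. with 10⁶ tissue-culture trypomastigotes of T. cruzi CA-I/72. The cruzain cysteine-protease inhibitor was given from 24 h postinfection: i.p. in 100 μl of 30% DMSO–70% ddH₂O, twice daily for 30 days. An untreated infected group served as control. Clinical signs (ascites, hind-leg weakness) were assessed at day 12 postinfection.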

Chain of Sterol 14-alpha demethylase (Trypanosoma cruzi (strain CL Brener)) (Q7Z1V1 whole entry, looked up, the tested form may be a part): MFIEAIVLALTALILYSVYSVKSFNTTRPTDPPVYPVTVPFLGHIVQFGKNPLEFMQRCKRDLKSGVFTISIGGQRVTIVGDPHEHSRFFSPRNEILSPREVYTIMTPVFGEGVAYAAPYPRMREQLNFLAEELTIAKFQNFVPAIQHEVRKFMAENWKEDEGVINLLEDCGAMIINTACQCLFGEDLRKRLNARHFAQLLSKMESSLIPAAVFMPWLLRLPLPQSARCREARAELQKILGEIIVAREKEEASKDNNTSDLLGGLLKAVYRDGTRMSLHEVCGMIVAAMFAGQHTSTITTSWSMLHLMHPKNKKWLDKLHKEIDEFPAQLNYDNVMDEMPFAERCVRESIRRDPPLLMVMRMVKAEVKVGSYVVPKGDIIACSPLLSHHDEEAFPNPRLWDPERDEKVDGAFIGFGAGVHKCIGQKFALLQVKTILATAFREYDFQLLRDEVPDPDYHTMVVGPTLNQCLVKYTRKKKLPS

`CC1CCC(C(=O)NC(Cc2c[nH]c3ccccc23)C(=O)Nc2ccncc2)CC1` (centres undefined): the inhibition result in [1], in test [2], in [3], in test [4], in [5] and in test [6] was “Active” each time. For the same compound, the inhibition result in [8], in test [12], in test [13], in [14], in test [15] and in test [16] was “Active” each time. The result in the test with Trypanosoma cruzi [7] was Active. Moreover, the inhibition result in [9], in test [10], in test [11] and in test [17] was “inactive” in each case.
Take `CC[C@@H]([C@H](C)O)n1ncn(-c2ccc(N3CCN(c4ccc(OC[C@@H]5CO[C@@](Cn6cncn6)(c6ccc(F)cc6F)C5)cc4)CC3)cc2)c1=O`: the inhibition entry in test [18], in [19], in test [20], in test [21], in test [22] and in test [23] was “Active” each time. For the same compound, the inhibition result in test [1], in test [2], in test [3], in test [4], in test [5] and in [6] was “Active” throughout. Besides, the inhibition result in test [24], in test [25], in test [26] and in test [27] was “inactive” throughout.
Regarding `CN1CCN(C(=O)N[C@@H](Cc2ccccc2)C(=O)N[C@H](/C=C/S(=O)(=O)c2ccccc2)CCc2ccccc2)CC1`, in the test with Trypanosoma cruzi [28], the result was Active.
